# Keap1 Nrf2 FP: inhibitors of human Keap1-Nrf2 protein-protein interaction; Q14145; Keap1 Kelch-Nrf2 peptide fluorescence polarization, 1536-well; inhibition, % at 9.4 µM; 340,000 compounds, 0.15% hits; AID 504523; in the data active = inhibition above about 12%;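 also: human Keap1 Kelch domain with fluorescein labeled Nrf2 9mer peptide probe; 0% = neutral control wells and 100% = peptide positive control; higher means more block of Keap1 binding to Nrf2 peptide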
# Target sequence (Q14145 whole entry, looked up, the tested form may be a part): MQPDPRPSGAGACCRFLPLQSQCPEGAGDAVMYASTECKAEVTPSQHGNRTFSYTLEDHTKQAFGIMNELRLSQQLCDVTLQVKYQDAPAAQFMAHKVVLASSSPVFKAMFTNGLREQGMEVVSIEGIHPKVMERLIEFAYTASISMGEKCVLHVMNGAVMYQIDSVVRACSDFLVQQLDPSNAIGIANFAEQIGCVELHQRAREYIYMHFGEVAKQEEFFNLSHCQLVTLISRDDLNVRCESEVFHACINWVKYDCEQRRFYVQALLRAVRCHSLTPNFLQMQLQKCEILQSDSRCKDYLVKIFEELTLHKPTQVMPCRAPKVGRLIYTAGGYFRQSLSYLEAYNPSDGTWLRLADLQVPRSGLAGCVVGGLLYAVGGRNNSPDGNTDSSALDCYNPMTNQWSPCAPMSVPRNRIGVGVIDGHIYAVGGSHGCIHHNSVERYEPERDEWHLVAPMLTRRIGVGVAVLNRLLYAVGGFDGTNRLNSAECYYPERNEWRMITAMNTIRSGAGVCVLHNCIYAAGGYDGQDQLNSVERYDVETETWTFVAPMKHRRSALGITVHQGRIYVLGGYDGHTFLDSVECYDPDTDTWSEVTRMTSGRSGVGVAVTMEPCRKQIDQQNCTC
# C-LANA FP: blocks KSHV LANA C-terminal domain binding to DNA; MBP-C-LANA/FAM-LBS DNA binding, fluorescence polarization; inhibition, % at 9 µM; 340,000 compounds, 0.078% hits;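 active = highest replicate inhibition at or above 60% at 9 µM, even if other replicates fall short; inactive = all replicates below 60% inhibition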;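 also: 0% = neutral control wells and 100% = 4 µM acridine orange control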
# CAL PDZ FP-1: inhibitors of human CAL PDZ peptide binding. purified CAL PDZ, TMR-peptide fluorescence polarization, 1 h. inhibition, % at 24.9 µM. Q9HD26. 300,000 compounds, 0.92% hits;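 active = mean inhibition of at least 30% with at least half of replicates also reaching 30%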;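 also: 0% = DMSO neutral control and 100% = excess unlabeled competitor peptide PRC23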
# cardiac RTF act: increases calcium sensitivity of human cardiac regulated thin filaments | AID 493008 | activation, % at 7.2 µM | IANBD-labeled TnC RTF fluorescence at EC20 calcium; 0% EC20 calcium, 100% full calcium | 340,000 compounds, 0.24% hits;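 active = activation above the mean over all tested compounds plus 3 SD, cut at about 30% in these data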;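 also: rise in fluorescence read as greater calcium sensitivity of cardiac thin filaments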
# RTF Ca sens inh: cardiac RTF calcium desensitization. inhibition, % at 7.15 µM. IANBD-labeled cardiac RTF, Ca2+ fluorescence. 340,000 compounds, 0.12% hits;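 active = inhibition above the mean inhibition of all tested compounds plus 3 SD, cut at about 17% in these data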;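 also: assay run at fixed EC70 calcium of 1.6 mM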
# CAL PDZ FP-2: inhibitors of human CAL PDZ peptide binding. purified CAL PDZ, TMR-peptide fluorescence polarization, 1 h. inhibition, % at 20 µM. 330,000 compounds, 0.02% hits;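 active = highest replicate inhibition of at least 40%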;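 also: plate controls were DMSO neutral control wells for no effect and unlabeled competitor peptide control wells for full effect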
#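 Assay system – tagged CAL PDZ protein CerCALP, purified · Timing – 1 h at RT · Compound – single point, 20 µM · Measured by – fluorescence polarization from S- and P-plane intensities, G-factor corrected · Evaluation – inhibition from polarization loss · Probe or stimulus – TMR reporter peptide T*-PRC34 · Buffer or medium – pH 7.4 phosphate-saline buffer, reducing agent, detergent, IgG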
# * = called active by the depositor; x = not tested or not shown. In the library only some 1.3% were active in any assay of this set; here they are far more common.
SMILES,Keap1 Nrf2 FP,C-LANA FP,CAL PDZ FP-1,cardiac RTF act,RTF Ca sens inh,CAL PDZ FP-2
O=C(O)c1cccc(NC(=O)c2cccc(S(=O)(=O)Nc3cccc([N+](=O)[O-])c3)c2)c1,-1,3,96*,1,0,-2
CC(SCc1ccccc1)C(=O)Nc1ccccc1 (centres undefined),-5,1,x,4,-9,-3
CCN1C(c2ccccc2)=C(c2ccccc2)S/C1=C/C=C1\SC(=S)N(C)C1=O,1,0,36*,-5,-2,-2
CCCS(=O)(=O)c1ncc(Cl)c(C(=O)Nc2ccc(S(=O)(=O)Nc3ncccn3)cc2)n1,42*,0,-12,3,-3,-5
C[C@H]1CN(S(=O)(=O)c2ccc3c(c2)OCCO3)CCN1S(=O)(=O)c1c(F)cccc1F,-3,0,-2,3,-2,-2
CC(C)n1nccc1NC(=O)COC(=O)c1ccc(NC(N)=O)cc1,-3,1,x,-5,4,0
O=C(/C=C\c1ccc2c(c1)OCO2)CC1(O)C(=O)Nc2ccccc21 (centres undefined),-2,1,89*,1,7,x
COC(=O)c1ccc2c(c1O)C(=O)c1ccccc1C2=O,1,-1,-4,-1,-3,0
N=C1/C(=C\c2ccc(-c3ccc(C(=O)O)cc3)o2)C(=O)N=C2SC=C(c3ccccc3)N12,-12,2,78*,-6,4,12
CCOC(=O)C1C(=O)NC(SCC(N)=O)=C(C#N)C1c1ccccc1OCC (centres undefined),-36,-16,-6,38*,-71,-1
COc1ccc(C2(c3ccc(OC)cc3)NC(=O)N(CC(=O)NCC(C)c3ccccc3)C2=O)cc1 (centres undefined),0,-1,-4,2,-3,-2
Cc1[nH]n(C(C)(C)C)c(=O)c1Sc1ccc(Cl)cc1,-7,1,2,0,-1,0
Cc1ccc2c(=O)cc(C(=O)Nc3ccc(S(=O)(=O)Nc4onc(C)c4C)cc3)oc2c1,-4,-2,x,-2,-3,-4
COc1ccc(/C=c2\s/c(=C/C(=O)c3ccc(C)cc3)[nH]c2=O)c(OC)c1,2,1,-6,99*,-166,0
NC(=O)NC(=O)COC(=O)CCCSc1nc2ccccc2s1,-3,2,-2,1,0,-2
Cc1cc(OCc2cccc(S(=O)(=O)N3CCOCC3)c2)ccc1Cl,-1,-1,x,-10,0,-1
CCN1C(=O)[C@H]2[C@@H](c3ccc(-c4ccc(Cl)c(Cl)c4)c(OC)c3)N[C@@](Cc3ccccc3)(C(=O)OC)[C@H]2C1=O,-7,0,0,-2,9,0
COc1ccc(-c2cn3cc([N+](=O)[O-])ccc3n2)cc1OC,-4,4,60*,3,6,0
CCN(CC)c1ccc(/C=C2/SC(=O)N(C(C)C)C2=O)o1,-124,-9,-8,155*,-114,-3
COc1ccc2c(c1)CCCC21NC(=O)N(CC(=O)N2CC(C)OC(C)C2)C1=O (centres undefined),-1,1,0,0,-6,0
CC(C)Cc1nc2oc3c(NCC(C)O)ncnc3c2c2c1CCCC2 (centres undefined),0,0,43*,3,5,-2
COC(=O)[C@H]1[C@H]2C[C@@H]3c4[nH]c5cc(OC)ccc5c4CCN3C[C@H]2C[C@@H](OC(=O)c2cc(OC)c(OC)c(OC)c2)[C@@H]1OC,-11,1,-2,14,-2,8
CC(=O)c1cccc(CN2CCN(CC=C(C)C)C(CCO)C2)c1 (centres undefined),-2,-2,51*,5,1,x
COc1cc(-c2nc3n(c(=O)c2C#N)CCS3)cc(OC)c1OC,-3,-1,-6,-5,2,x
Clc1ccc(CN2CCSCC2)cc1Cl,0,0,-4,9,-3,-2
Cc1nc(SCC(=O)N2CCN(C(=O)c3cccs3)CC2)c2c(C)c(C)sc2n1,-2,-1,0,3,0,-1
O=C(Cn1ccc([N+](=O)[O-])n1)NCc1nc2ccccc2[nH]1,2,-1,44*,0,8,-1
Cc1noc(C)c1NC(=O)N(C)C[C@H]1Oc2ccc(NC(=O)C3CC3)cc2C(=O)N([C@H](C)CO)C[C@@H]1C,0,-3,-1,3,-1,0

# High-throughput results as filed in PubChem BioAssay.
